# Results: ChEMBL document CHEMBL3627704, “Synthesis, quorum sensing inhibition and docking studies of 1,5-dihydropyrrol-2-ones” (Bioorg Med Chem, 2015)
# Calls of active or inactive are those of the source. The rule behind the calls is not given here.
# System: Escherichia coli
# Assay: Inhibition of quorum sensing in Escherichia coli JB357 expressing green fluorescent protein assessed as reduction of OHHL-induced GFP expression after 2 hrs by fluorescence assay relative to OHHL
# How it was run: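 E. coli JB357 carrying Vibrio fischeri luxR-PluxI-gfp(ASV) reporter; OHHL at final 10, 20, 50 or 100 nM in culture medium, triplicate wells, with dihydropyrrol-2-one at 0–10 mg/mL. Incubated 2 h at 37 °C; GFP fluorescence read relative to solvent control (100%). ID40 taken for each OHHL level and plotted against OHHL. AIC40 is the gradient of the fit forced through origin (inhibitor mol : OHHL mmol).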
Compound,Ratio,inhibition
CCCCC1=CC(=C(Br)Br)N(c2ccccc2)C1=O,97,
O=C1C=C(Br)C2(CBr)OCCCN3C(=O)C=C(Br)C3(CBr)OCCCN12 (stereo unspecified),112,
CCCCC1=C(Br)/C(=C/Br)N(CCCC)C1=O,279,
CCCC(Br)C1=CC(=C(Br)Br)N(c2ccccc2)C1=O (stereo unspecified),1.95,
CCCC(O)C1=CC(=C(Br)Br)N(Cc2ccccc2)C1=O (stereo unspecified),,inactive
CCCCCCCCN1C(=O)C=C(Br)/C1=C/Br,20,
CCCCCCC1=C(Br)/C(=C/Br)N(Cc2ccccc2)C1=O,,inactive
CCCCCC(O)C1=CC(=C(Br)Br)N(Cc2ccccc2)C1=O (stereo unspecified),,inactive
CC(C)CN1C(=O)C=C(Br)C1=C(Br)Br,65,
CCCCCC(Br)C1=CC(=C(Br)Br)N(Cc2ccccc2)C1=O (stereo unspecified),,inactive
O=C1C=C(Br)/C(=C/Br)N1Cc1ccccc1,26,
CC(C)CN1C(=O)C=C(Br)/C1=C/Br,,inactive
CCCCCCC1=C(Br)/C(=C/Br)N(CCCC)C1=O,,inactive
CCCCCCC1=C(Br)/C(=C/Br)N(c2ccccc2)C1=O,,inactive
CCCCC1=CC(=C(Br)Br)N(Cc2ccccc2)C1=O,220,
CCCCCC(Br)C1=CC(=C(Br)Br)N(c2ccccc2)C1=O (stereo unspecified),,inactive
CCCCCCCCCCCCN1C(=O)C=C(Br)C1=C(Br)Br,,inactive
CCCCC1=C(Br)/C(=C/Br)N(c2ccccc2)C1=O,,inactive

Compound,Ratio,inhibition
CCCCC1=C(Br)/C(=C/Br)N(Cc2ccccc2)C1=O,,inactive
CCCCCCCCCCCCN1C(=O)C=C(Br)/C1=C/Br,,inactive
CCCCC1=CC(=C(Br)Br)N(CCCC)C1=O,,inactive
CCCC(Br)C1=CC(=C(Br)Br)N(Cc2ccccc2)C1=O (stereo unspecified),,inactive
O=C1C=C(Br)/C(=C/Br)N1c1ccccc1,,inactive
CCCCCCN1C(=O)C=C(Br)C1=C(Br)Br,,inactive
CCCCCCN1C(=O)C=C(Br)/C1=C/Br,,inactive
CCCCN1C(=O)C=C(Br)C1=C(Br)Br,,inactive
CCCCCCC1=CC(=C(Br)Br)N(CCCC)C1=O,,inactive
O=C1C=C(Br)C(=C(Br)Br)N1Cc1ccccc1,150,
CCCCC1=CC(=C(Br)Br)N(c2ccc(C)cc2)C1=O,,inactive
CCCCCCC1=CC(=C(Br)Br)N(c2ccccc2)C1=O,248,
CCCCCC(O)C1=CC(=C(Br)Br)N(c2ccccc2)C1=O (stereo unspecified),,inactive
CCCC(O)C1=CC(=C(Br)Br)N(c2ccccc2)C1=O (stereo unspecified),,inactive
O=C1C=C(Br)C2(CBr)OCCN3C(=O)C=C(Br)C3(CBr)OCCN12 (stereo unspecified),78,
CCCCN1C(=O)C=C(Br)/C1=C/Br,19,
CCCCCCCCN1C(=O)C=C(Br)C1=C(Br)Br,,inactive
CCCCCCC1=CC(=C(Br)Br)N(Cc2ccccc2)C1=O,140,
